The source of these data is ChEMBL document CHEMBL2331540, “Synthesis and SAR study of pyrrolo[3,4-b]pyridin-7(6H)-one derivatives as melanin concentrating hormone receptor 1 (MCH-R1) antagonists” (Bioorg Med Chem Lett, 2013).

In brackets after ≈: the same amount, converted by molar mass.

Data set [1] deals with Rattus norvegicus. The experiment in a line: Volume of distribution at steady state in rat at 10 mg/kg, po and iv. Further details: dose 10 mg/kg, route oral. The note with it: in vivo. It counts as ADME, organism-based. The procedure, abridged: (§1)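 Rats dosed at 10 mg/kg by both iv and po routes, n = 3; plasma pharmacokinetic parameters derived from the iv/po study.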
The subject of data set [2] is Rattus norvegicus. Nature of the data set: AUC in rat at 10 mg/kg, po. It counts as ADME, organism-based, Plasma. Also noted: dose 10 mg/kg, route oral. The note with it: in vivo. The procedure, abridged:
as §1

The test system of data set [3] is Rattus norvegicus. Nature of the data set: Oral bioavailability in rat at 10 mg/kg. It counts as ADME, organism-based. Particulars: in vivo. The procedure, abridged: as §1
Data set [4] in a line: Half life in rat at 10 mg/kg, po and iv. It counts as ADME, organism-based. Further details: dose 10 mg/kg, route oral. Particulars: in vivo. The procedure, abridged: as §1
The target of data set [5] is Melanin-concentrating hormone receptor 1 (Homo sapiens, UniProt Q99705). The experiment in a line: Displacement of Eu-MCH from human MCHR1 expressed in CHO cell membranes by TRF assay. The procedure, abridged: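 Competitive binding on membranes of CHO cells expressing human MCH-R1, with Eu-labeled MCH as tracer; bound label read by time-resolved fluorometry, values given as IC50.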

Data set [6] in a line: Aqueous solubility of the compound. It counts as physicochemical. The note with it: buffer.
In another data set the target is CYP2D6 (Homo sapiens, UniProt P10635). The experiment in a line: Inhibition of CYP2D6 (unknown origin) at 10 uM relative to control. It counts as ADME.
The next data set concerns the target CYP3A4 (Homo sapiens, UniProt P08684). Nature of the data set: Inhibition of CYP3A4 (unknown origin) at 10 uM relative to control. It counts as ADME.
Data set [7] in a line: Metabolic stability in human liver microsomes measured for 30 mins. Particulars: read-out: Stability. It counts as ADME, Microsome. Put shortly:
(§2)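 Test compound incubated 30 min with human or rat liver microsomes; stability given as percent remaining.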
(In general: Microsomes from liver hold many membrane-bound enzymes, among them those of drug oxidation.)

Data set [8] can be described thus: Permeability of the compound by PAMPA. It counts as ADME. The note with it: read-out: permeability. For orientation: The PAMPA barrier holds no transporters, so it reflects passive diffusion.
Data set [9] is described as follows: Metabolic stability in rat liver microsomes measured for 30 mins. It counts as ADME, Microsome. Particulars: read-out: Stability. Put shortly: as §2

Chain of Melanin-concentrating hormone receptor 1 (Q99705 whole entry): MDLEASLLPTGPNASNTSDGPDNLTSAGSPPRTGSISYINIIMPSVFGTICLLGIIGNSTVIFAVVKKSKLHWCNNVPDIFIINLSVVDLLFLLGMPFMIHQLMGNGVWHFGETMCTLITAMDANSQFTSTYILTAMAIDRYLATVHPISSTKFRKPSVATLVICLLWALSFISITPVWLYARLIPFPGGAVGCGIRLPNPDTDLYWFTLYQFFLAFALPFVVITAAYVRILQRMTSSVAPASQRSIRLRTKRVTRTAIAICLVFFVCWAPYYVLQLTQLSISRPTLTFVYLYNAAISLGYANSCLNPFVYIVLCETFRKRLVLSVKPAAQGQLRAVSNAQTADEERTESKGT
Chain of CYP3A4 (P08684 whole entry): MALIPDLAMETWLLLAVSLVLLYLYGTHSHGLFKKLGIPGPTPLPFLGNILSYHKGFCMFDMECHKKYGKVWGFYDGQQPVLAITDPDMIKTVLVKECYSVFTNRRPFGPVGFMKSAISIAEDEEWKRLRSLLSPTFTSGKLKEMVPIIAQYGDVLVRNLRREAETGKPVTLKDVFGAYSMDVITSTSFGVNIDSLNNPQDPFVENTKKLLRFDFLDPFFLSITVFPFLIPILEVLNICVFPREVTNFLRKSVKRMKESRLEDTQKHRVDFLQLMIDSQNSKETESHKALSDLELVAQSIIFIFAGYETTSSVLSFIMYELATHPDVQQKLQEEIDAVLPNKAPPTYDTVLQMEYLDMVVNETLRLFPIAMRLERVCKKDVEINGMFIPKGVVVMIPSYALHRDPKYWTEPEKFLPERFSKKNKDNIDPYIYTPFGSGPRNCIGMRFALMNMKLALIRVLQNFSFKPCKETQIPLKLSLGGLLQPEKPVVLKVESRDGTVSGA
Chain of CYP2D6 (P10635 whole entry): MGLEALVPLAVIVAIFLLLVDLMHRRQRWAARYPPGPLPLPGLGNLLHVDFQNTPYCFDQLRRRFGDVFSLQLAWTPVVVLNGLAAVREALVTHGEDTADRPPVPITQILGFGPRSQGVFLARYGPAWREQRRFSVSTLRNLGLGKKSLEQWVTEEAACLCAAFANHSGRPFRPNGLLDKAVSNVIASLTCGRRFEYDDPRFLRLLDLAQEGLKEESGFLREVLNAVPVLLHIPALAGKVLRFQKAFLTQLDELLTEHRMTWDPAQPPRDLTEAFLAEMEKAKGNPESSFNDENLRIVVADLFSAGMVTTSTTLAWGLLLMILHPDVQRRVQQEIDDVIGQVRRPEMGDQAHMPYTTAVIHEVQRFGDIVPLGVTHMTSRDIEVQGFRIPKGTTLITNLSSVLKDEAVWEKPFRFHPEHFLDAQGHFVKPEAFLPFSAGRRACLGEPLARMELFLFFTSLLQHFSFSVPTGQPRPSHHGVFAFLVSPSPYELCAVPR

On to `COc1cc(N2Cc3ccc(Sc4ccccc4)nc3C2=O)ccc1OCCN1CCCC1`, for which the Vdss in the data set on Rattus norvegicus [1] stood at 22.7 L/kg. In the data set with Rattus norvegicus [2], this compound gave an AUC of 320 ng·h/mL. For the same compound, in the data set with Rattus norvegicus [3], the F is listed as 35%. This compound also had a half-life in [4] of 2.8 h. In addition, in data set [5], the IC50 came to 20 nM.

On to `COc1cc(N2Cc3ccc(Sc4ccc(F)cc4)nc3C2=O)ccc1OCCN1CCCC1`, for which, in data set [6], the solubility is 104 µg/mL (≈ 217 µM). The compound further showed a Vdss in the data set on Rattus norvegicus [1] of 8.3 L/kg. In addition, the AUC in the data set on Rattus norvegicus [2] is 5700 ng·h/mL. For the same compound, the inhibition at 10 µM on CYP2D6 and against CYP3A4 was under 10% throughout. Also, the F with Rattus norvegicus [3] is recorded as 92%. Moreover, the results for the remaining at 0.5 h in data set [7] and in data set [9] were 97% and 79%, respectively. The Papp in data set [8] was 1.9 ×10⁻⁶ cm/s. In data set [4], the half-life is 3.4 h. This compound also showed an IC50 in data set [5] of 30 nM.

Take `COc1cc(N2Cc3ccc(Sc4ccc(Cl)cc4)nc3C2=O)ccc1OCCN1CCCC1`: the concentration for half-maximal inhibition (IC50) in data set [5] came out at 40 nM.

`COc1cc(N2Cc3ccc(Sc4ccc(C)cc4)nc3C2=O)ccc1OCCN1CCCC1`: in data set [5], the IC50 is 60 nM. Compared with the last compound, the IC50 is about 1.5-fold higher.

`COc1ccc(Sc2ccc3c(n2)C(=O)N(c2ccc(OCCN4CCCC4)c(OC)c2)C3)cc1` had an IC50 in data set [5] of 100 nM.

In turn, `COc1cc(N2Cc3ccc(Sc4ccc(F)cc4F)nc3C2=O)ccc1OCCN1CCCC1` returned an IC50 in data set [5] of 60 nM.

In the case of `COc1cc(N2Cc3ccc(Sc4ccc(F)c(F)c4)nc3C2=O)ccc1OCCN1CCCC1`, the IC50 in data set [5] is 50 nM.

Consider `COc1cc(N2Cc3ccc(Sc4ccc(F)cc4Cl)nc3C2=O)ccc1OCCN1CCCC1`, for which the IC50 in data set [5] was 80 nM.

Regarding `COc1cc(N2Cc3ccc(Sc4ccc(F)c(Cl)c4)nc3C2=O)ccc1OCCN1CCCC1`, in data set [5], the IC50 is 50 nM. This IC50 lies about 1.6-fold lower than the previous one.

For `COc1cc(N2Cc3ccc(-c4ccc(C(C)(C)C)cc4)nc3C2=O)ccc1OCCN1CCCC1`, the IC50 in [5] worked out at 320 nM.

In data set [5], `COc1cc(N2Cc3ccc(-c4cccc(C)c4C)nc3C2=O)ccc1OCCN1CCCC1` gave an IC50 of 190 nM.

In turn, `COc1cc(N2Cc3ccc(-c4cc(C)ccc4C)nc3C2=O)ccc1OCCN1CCCC1` displayed an IC50 in [5] of 300 nM.

`COc1cc(N2Cc3ccc(-c4ccc(C)c(C)c4)nc3C2=O)ccc1OCCN1CCCC1`: the IC50 in [5] is 180 nM.

In data set [5], `COc1cc(N2Cc3ccc(Cc4ccccc4)nc3C2=O)ccc1OCCN1CCCC1` displayed a half-maximal inhibitory concentration (IC50) of 70 nM.

For `COc1cc(N2Cc3ccc(Cc4ccccc4C)nc3C2=O)ccc1OCCN1CCCC1`, the IC50 in data set [5] was determined as 720 nM.

With `COc1cc(N2Cc3ccc(Cc4cccc(F)c4)nc3C2=O)ccc1OCCN1CCCC1`, the 50% inhibitory concentration (IC50) in [5] is 410 nM.

As to `COc1cc(N2Cc3ccc(Cc4ccc(F)cc4)nc3C2=O)ccc1OCCN1CCCC1`, in [5], the IC50 was found to be 80 nM. This IC50 lies about 5.1-fold lower than the previous one.

`COc1cc(N2Cc3ccc(Cc4ccc(Cl)cc4)nc3C2=O)ccc1OCCN1CCCC1` registered a 50% inhibitory concentration (IC50) in data set [5] of 120 nM.

On to `COc1cc(N2Cc3ccc(Cc4ccc(C)cc4)nc3C2=O)ccc1OCCN1CCCC1`, for which, in [5], the IC50 is 160 nM.

Compound `COc1cc(N2Cc3ccc(Cc4ccc(C(C)(C)C)cc4)nc3C2=O)ccc1OCCN1CCCC1` displayed an IC50 in [5] of 1910 nM.

With `COc1cc(N2Cc3ccc(-c4ccccc4F)nc3C2=O)ccc1OCCN1CCCC1`, the IC50 in data set [5] turned out to be 4130 nM. This IC50 is about 2.2-fold higher than that of the compound before.

Take `COc1cc(N2Cc3ccc(-c4ccc(F)cc4)nc3C2=O)ccc1OCCN1CCCC1`: the IC50 in data set [5] is 3100 nM.

In turn, `COc1cc(N2Cc3ccc(-c4ccc(C(F)(F)F)cc4)nc3C2=O)ccc1OCCN1CCCC1` showed an IC50 in data set [5] of 540 nM.

Consider `COc1cc(N2Cc3ccc(-c4ccc(C#N)cc4)nc3C2=O)ccc1OCCN1CCCC1`, for which the half-inhibitory concentration (IC50) in data set [5] amounted to 10000 nM. Compared with the last compound, the IC50 is about 19-fold higher.

The compound `COc1cc(N2Cc3ccc(-c4ccccc4C)nc3C2=O)ccc1OCCN1CCCC1` yielded an IC50 in [5] of 1040 nM.

In [5], `COc1cc(N2Cc3ccc(-c4ccc(C)cc4)nc3C2=O)ccc1OCCN1CCCC1` showed an IC50 of 80 nM. This IC50 lies about 13-fold lower than the previous one.

`CCc1ccccc1-c1ccc2c(n1)C(=O)N(c1ccc(OCCN3CCCC3)c(OC)c1)C2`: the IC50 in data set [5] worked out at 2000 nM. Against the preceding compound, the IC50 is about 25-fold higher.

Turning to `CCc1ccc(-c2ccc3c(n2)C(=O)N(c2ccc(OCCN4CCCC4)c(OC)c2)C3)cc1`, in data set [5], the IC50 was 50 nM.

`CCCc1ccc(-c2ccc3c(n2)C(=O)N(c2ccc(OCCN4CCCC4)c(OC)c2)C3)cc1` came in with an IC50 in data set [5] of 210 nM.

Take `CCCCc1ccc(-c2ccc3c(n2)C(=O)N(c2ccc(OCCN4CCCC4)c(OC)c2)C3)cc1`: the IC50 in data set [5] worked out at 2780 nM. This IC50 is about 13-fold higher than that of the compound before.

In the case of `COc1cc(N2Cc3ccc(-c4ccc(C(C)C)cc4)nc3C2=O)ccc1OCCN1CCCC1`, the IC50 in data set [5] worked out at 90 nM.

`C=Cc1ccc(-c2ccc3c(n2)C(=O)N(c2ccc(OCCN4CCCC4)c(OC)c2)C3)cc1`: the IC50 in data set [5] worked out at 130 nM.

In [5], `COc1cccc(-c2ccc3c(n2)C(=O)N(c2ccc(OCCN4CCCC4)c(OC)c2)C3)c1` displayed an IC50 of 2010 nM.

Regarding `COc1ccc(-c2ccc3c(n2)C(=O)N(c2ccc(OCCN4CCCC4)c(OC)c2)C3)cc1`, the IC50 in [5] turned out to be 340 nM.

For the compound `COc1cc(N2Cc3ccc(-c4ccccc4Cl)nc3C2=O)ccc1OCCN1CCCC1`, in data set [5], the IC50 amounted to 510 nM.

In [5], `COc1cc(N2Cc3ccc(-c4cccc(Cl)c4)nc3C2=O)ccc1OCCN1CCCC1` registered a concentration for half-maximal inhibition (IC50) of 5650 nM. This IC50 lies about 11-fold higher than the previous one.

`COc1cc(N2Cc3ccc(-c4ccc(Cl)cc4)nc3C2=O)ccc1OCCN1CCCC1`: the IC50 in data set [5] came to 440 nM. This IC50 is about 13-fold lower than that of the compound before.

In data set [5], `COc1cc(N2Cc3ccc(-c4ccccc4)nc3C2=O)ccc1OCCN1CCCC1` registered an IC50 of 10000 nM.

`COc1cc(N2Cc3ccc(-c4ccccc4OC)nc3C2=O)ccc1OCCN1CCCC1` gave an IC50 in [5] of 7110 nM.

A word on the AUC: it is concentration integrated over time. For orientation: half-life means the time needed for the level to fall by half in the phase considered. Broadly, the IC50 is the midpoint of a concentration-inhibition curve. The low end stands for greater potency in that assay, the high end for weaker potency in that assay. The term solubility denotes the dissolved amount per volume that the medium holds. For orientation: inhibition means the percentage by which the read-out fell short of the control. Low readings indicate a weak effect, high ones a strong effect.
